For 15 compounds, IC50 and ED50 results are on record in ChEMBL document CHEMBL1129729, “Orally active fibrinogen receptor antagonists. 2. Amidoximes as prodrugs of amidines” (J Med Chem, 1996).

Some results are limits rather than exact numbers.

In experiment [1] the target is Integrin alpha-IIb/beta-3 (Homo sapiens, UniProt P05106+P08514). Kind of experiment: Inhibition of FG binding to alpha IIb beta-3 integrin. The class given is protein-complex assay. In outline: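 Binding of fibrinogen to immobilized purified GP IIb-IIIa (αIIbβ3). IC50 was calculated by log-linear regression and is the mean of at least two independent experiments.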
Chain of Integrin alpha-IIb/beta-3 (P05106 27-788 limits assumed): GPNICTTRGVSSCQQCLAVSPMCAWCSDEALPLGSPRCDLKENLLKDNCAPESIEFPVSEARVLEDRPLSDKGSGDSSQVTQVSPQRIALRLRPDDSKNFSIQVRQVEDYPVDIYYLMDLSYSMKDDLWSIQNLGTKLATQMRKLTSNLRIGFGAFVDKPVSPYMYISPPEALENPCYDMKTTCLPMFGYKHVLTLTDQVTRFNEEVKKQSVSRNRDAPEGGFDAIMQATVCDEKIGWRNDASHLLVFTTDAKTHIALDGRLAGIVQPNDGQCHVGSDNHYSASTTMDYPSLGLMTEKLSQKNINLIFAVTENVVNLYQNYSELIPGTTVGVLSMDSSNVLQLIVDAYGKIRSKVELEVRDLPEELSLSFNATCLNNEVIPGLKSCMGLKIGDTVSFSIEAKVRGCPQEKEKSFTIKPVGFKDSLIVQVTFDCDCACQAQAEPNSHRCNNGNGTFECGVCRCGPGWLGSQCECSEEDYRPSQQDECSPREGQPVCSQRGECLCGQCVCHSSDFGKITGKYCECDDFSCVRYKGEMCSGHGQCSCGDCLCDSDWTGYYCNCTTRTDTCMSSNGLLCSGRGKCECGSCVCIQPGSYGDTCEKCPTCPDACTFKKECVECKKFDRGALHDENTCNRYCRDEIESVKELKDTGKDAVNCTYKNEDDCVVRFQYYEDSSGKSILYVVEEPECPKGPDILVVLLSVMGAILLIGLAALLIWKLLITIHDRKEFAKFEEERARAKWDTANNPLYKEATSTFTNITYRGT
Chain of Integrin alpha-IIb/beta-3 (P08514 32-887 limits assumed): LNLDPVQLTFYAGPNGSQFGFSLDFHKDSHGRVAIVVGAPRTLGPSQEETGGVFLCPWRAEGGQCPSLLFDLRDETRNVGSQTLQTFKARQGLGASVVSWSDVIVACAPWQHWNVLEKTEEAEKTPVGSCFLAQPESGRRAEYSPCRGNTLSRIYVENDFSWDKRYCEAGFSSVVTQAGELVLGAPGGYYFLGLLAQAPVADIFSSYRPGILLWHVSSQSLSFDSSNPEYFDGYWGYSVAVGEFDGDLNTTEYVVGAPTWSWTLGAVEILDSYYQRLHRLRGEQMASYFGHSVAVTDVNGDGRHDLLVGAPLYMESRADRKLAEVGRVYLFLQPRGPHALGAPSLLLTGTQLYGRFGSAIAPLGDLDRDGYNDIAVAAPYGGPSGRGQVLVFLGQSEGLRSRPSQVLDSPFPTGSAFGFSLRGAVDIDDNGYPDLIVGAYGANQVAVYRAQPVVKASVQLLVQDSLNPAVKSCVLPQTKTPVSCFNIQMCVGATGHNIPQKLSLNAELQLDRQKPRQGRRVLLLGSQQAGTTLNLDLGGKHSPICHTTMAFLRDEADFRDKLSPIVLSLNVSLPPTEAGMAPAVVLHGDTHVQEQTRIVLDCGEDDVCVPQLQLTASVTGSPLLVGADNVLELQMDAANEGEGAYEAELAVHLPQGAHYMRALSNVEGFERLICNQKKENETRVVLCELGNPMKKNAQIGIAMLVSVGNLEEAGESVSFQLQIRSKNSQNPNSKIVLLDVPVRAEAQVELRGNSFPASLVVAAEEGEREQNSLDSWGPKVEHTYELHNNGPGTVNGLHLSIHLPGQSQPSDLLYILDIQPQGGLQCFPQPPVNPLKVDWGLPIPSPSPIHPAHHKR
Chain of Integrin alpha-IIb/beta-3 (P08514 891-1039 limits assumed): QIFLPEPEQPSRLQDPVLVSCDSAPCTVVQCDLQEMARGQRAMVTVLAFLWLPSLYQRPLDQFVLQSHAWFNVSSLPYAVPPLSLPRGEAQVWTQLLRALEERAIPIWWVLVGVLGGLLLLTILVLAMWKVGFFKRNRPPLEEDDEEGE

The species named for experiment [2] is Homo sapiens. The experiment in a line: Inhibition of platelet aggregation of human platelet rich plasma(h-PRP) induced by adenosine 5-diphosphate (ADP).(oral activity in mice). The class given is functional. To be noted: read-out: ID50 (the source's name). In short, it runs like this: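 Mice got about 100 mg/kg orally, suspended in 10% gelatin (particle <1 µm); one mouse was killed at 1 h and one at 3 h for plasma. Serial dilutions of plasma (100 µL) were mixed with 300 µL human PRP and aggregated with 10 µM ADP (final). Dose divided by the IC50 dilution factor gave ID50; 1 h and 3 h values pooled, mean ± SEM.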

For experiment [3], the species on record is Homo sapiens. The experiment in a line: Inhibition of platelet aggregation in human platelet rich plasma(h-PRP) induced by adenosine 5-diphosphate (ADP). The class given is functional. In outline: (§1)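 ADP-induced aggregation of human platelet-rich plasma, measured in vitro. Plasma came from at least two donors. IC50 was read from the inhibition of aggregation.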

The species entered for experiment [4] is Homo sapiens. Kind of experiment: Compound was tested for inhibition of platelet aggregation of human platelet rich plasma(h-PRP) induced by adenosine 5-diphosphate (ADP). The class given is functional. In short, it runs like this: as §1

In general, IC50 refers to the concentration that gives 50% inhibition. Read a low IC50 as higher potency. Regarding `CCOC(=O)COC1CCN(C(=O)[C@H](Cc2ccc(O)cc2)NC(=O)c2ccc(C(N)=NC(=O)OCC)cc2)CC1`, the IC50 is more than 8000 nM in experiment [1] and 39800 nM in the experiment listed under Homo sapiens [3]. The ED50 in the experiment filed under Homo sapiens [2] came out at 1.4 mg/kg.

With `CCOC(=O)COC1CCN(C(=O)[C@H](Cc2ccc(O)cc2)NC(=O)c2ccc(C(=N)N)cc2)CC1`, the IC50 in experiment [1] came out at 51 nM; in the experiment filed under Homo sapiens [3] it was 63 nM. The ED50 in the experiment listed under Homo sapiens [2] came out at 6.9 mg/kg.

For the compound `C[C@H](NC(=O)c1ccc(C(=N)N)cc1)C(=O)N1CCC(OCC(=O)O)CC1` [RO-44-3888], the values for the IC50 (in experiment [1]; in the experiment filed under Homo sapiens [3]) were 1.9 nM and 38 nM, respectively. Besides, the ED50 in the experiment listed under Homo sapiens [2] was 5.2 mg/kg.

With `COC(=O)COc1ccc(C(=O)CN(C)C(=O)c2ccc(C(=N)NO)cc2)cc1OCC(=O)OC`, the figures for the IC50 (in experiment [1]; in the experiment listed under Homo sapiens [3]) were more than 10000 nM and more than 100000 nM, respectively. Also, in the experiment listed under Homo sapiens [2], the ED50 was 0.7 mg/kg.

For `C[C@H](NC(=O)c1ccc(C(=N)NO)cc1)C(=O)N1CCC(OCC(=O)O)CC1`, the IC50 in experiment [1] was determined as 594 nM; in the experiment filed under Homo sapiens [3], 13800 nM. In the experiment filed under Homo sapiens [2], the ED50 was 5.1 mg/kg.

For the compound `N=C(N)c1ccc(C(=O)N[C@@H](Cc2ccc(O)cc2)C(=O)N2CCC(OCC(=O)O)CC2)cc1` [LAMIFIBAN], the IC50 is 33 nM in the experiment filed under Homo sapiens [4] and 1.4 nM in experiment [1]. Moreover, in the experiment filed under Homo sapiens [2], the ED50 came to 8.5 mg/kg.

As to `CCCCOC(=O)NC(=N)c1ccc(C(=O)N[C@@H](C)C(=O)N2CCC(OCC(=O)OCC)CC2)cc1`, the IC50 in experiment [1] is more than 10000 nM; in the experiment listed under Homo sapiens [3], more than 100000 nM. For the same compound, the ED50 in the experiment listed under Homo sapiens [2] is 0.3 mg/kg.

In the case of `CC(C)OC(=O)OC(C)OC(=O)COC1CCN(C(=O)[C@H](C)NC(=O)c2ccc(C(=N)NO)cc2)CC1` (stereo not given in full), the concentration for half-maximal inhibition (IC50) in experiment [1] is more than 10000 nM; in the experiment filed under Homo sapiens [3] it was more than 60000 nM. Moreover, in the experiment listed under Homo sapiens [2], the ED50 is 0.34 mg/kg.

`CCOC(=O)COC1CCN(C(=O)[C@H](C)NC(=O)c2ccc(C(=N)N)cc2)CC1`: the IC50 came to 163 nM in experiment [1] and 500 nM in the experiment listed under Homo sapiens [3]. Further, the ED50 in the experiment filed under Homo sapiens [2] came out at 1.8 mg/kg.

`CCOC(=O)NC(=N)c1ccc(C(=O)N[C@@H](Cc2ccc(O)cc2)C(=O)N2CCC(OCC(=O)O)CC2)cc1`: the IC50 worked out at 90 nM in experiment [1] and 1950 nM in the experiment filed under Homo sapiens [3]. In addition, in the experiment filed under Homo sapiens [2], the ED50 was found to be 10.7 mg/kg.

For the compound `CCOC(=O)COC1CCN(C(=O)[C@H](Cc2ccc(O)cc2)NC(=O)c2ccc(C(=N)NO)cc2)CC1`, the IC50 in experiment [1] was more than 10000 nM; in the experiment listed under Homo sapiens [3] it was more than 100000 nM. For the same compound, the ED50 in the experiment filed under Homo sapiens [2] is 2.6 mg/kg.

For `CCOC(=O)NC(=N)c1ccc(C(=O)N[C@@H](Cc2ccc(OC(C)=O)cc2)C(=O)N2CCC(OCC(=O)OC(C)C)CC2)cc1`, the IC50 in experiment [1] is more than 10000 nM; in the experiment filed under Homo sapiens [3] it was more than 100000 nM. Further, the ED50 in the experiment listed under Homo sapiens [2] was determined as 0.9 mg/kg.

As for `CC(C)OC(=O)COc1ccc(C(=O)CN(C)C(=O)c2ccc(C(=N)N)cc2)cc1OCC(=O)OC(C)C`, the IC50 stood at 900 nM in experiment [1] and 345 nM in the experiment filed under Homo sapiens [3]. For the same compound, in the experiment filed under Homo sapiens [2], the ED50 turned out to be 11 mg/kg.

In the case of `CCOC(=O)NC(=N)c1ccc(C(=O)N(C)CC(=O)c2ccc(OCC(=O)OC(C)C)c(OCC(=O)OC(C)C)c2)cc1`, the figures for the half-inhibitory concentration (IC50) (in experiment [1]; in the experiment listed under Homo sapiens [3]) were more than 10000 nM and more than 100000 nM, respectively. The ED50 in the experiment filed under Homo sapiens [2] was determined as 1.4 mg/kg.

For `CN(CC(=O)c1ccc(OCC(=O)O)c(OCC(=O)O)c1)C(=O)c1ccc(C(=N)N)cc1`, the IC50 in experiment [1] turned out to be 0.4 nM; in the experiment listed under Homo sapiens [3], 51 nM. In the experiment listed under Homo sapiens [2], the ED50 was 11.2 mg/kg.
